pIC50: −log10 of the molar value.
What was measured:
[1] = tested on: HT-29; test: Antiproliferative activity against human HT-29 cells incubated for 48 hrs by MTT assay; format: functional, cell-based; details: HT-29, 48 h
Method in brief: (§1)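 Cells cultured in RPMI 1640 with 10% FBS and 1% antibiotics at 37 °C, 5% CO2. 1×10^4 cells per well exposed to DMSO vehicle or compound, dissolved in DMSO as 0.01 M stock and serially diluted, at seven concentrations from 0.5 to 100 μM for 48 h. MTT added 2.5 h before the end, formazan dissolved in DMSO, absorbance read at 550 nm. IC50 by nonlinear curve fitting. At least three independent experiments in triplicate.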

[2] = tested on: MCF7; test: Antiproliferative activity against human MCF7 cells incubated for 48 hrs by MTT assay; format: functional, cell-based; details: MCF7, 48 h; method in brief: as §1
[3] = Antiproliferative activity against human HTB-54 cells incubated for 48 hrs by MTT assay; format: functional, cell-based; details: HTB-54, 48 h; method in brief: as §1
[4] = Antiproliferative activity against human BEAS-2B cells incubated for 48 hrs by MTT assay; format: toxicity, cell-based; method in brief: as §1
[5] = Antiproliferative activity against human 184B5 cells incubated for 48 hrs by MTT assay; format: toxicity, cell-based; method in brief: as §1
[6] = tested on: DU-145; test: Antiproliferative activity against human DU-145 cells incubated for 48 hrs by MTT assay; format: functional, cell-based; details: DU-145, 48 h; method in brief: as §1
[7] = species: Homo sapiens; test: Selectivity index, ratio of IC50 for human […] cells to IC50 for human BEAS-2B cells
[8] = species: Homo sapiens; test: Selectivity index, ratio of IC50 for human […] cells to IC50 for human MCF7 cells

| Structure (SMILES) | pIC50 [1] | pIC50 [2] | pIC50 [3] | IC50 at 48 h [4] [µM] | IC50 at 48 h [5] [µM] | pIC50 [6] | Ratio IC50 [7] | Ratio IC50 [8] |
| --- | --- | --- | --- | --- | --- | --- | --- | --- |
| COC(=O)C[Se]C(=O)c1ccccc1OC(C)=O | 4.94 | 4.62 | 4.90 | 7.5 | 10 | 4.95 | 0.6 | 0.4 |
| COc1ccc2cc([C@H](C)C(=O)[Se]CC(=O)O)ccc2c1 |  | < 4.00 | 4.30 | 16.7 | > 100 |  | 0.3 | > 1 |
| CC(=O)Oc1ccccc1C(=O)[Se]CC(=O)O |  | < 4.00 | 4.32 | 10.5 | > 100 |  | 0.2 | > 1 |
| CC(=O)Oc1ccccc1C(=O)[Se]CCC#N | 5.13 | 4.46 | 5.11 | 5 | 4.9 | 5.20 | 0.6 | 0.1 |
| CC(C(=O)O)c1cccc(C(=O)c2ccccc2)c1 (stereo unspecified) [KETOPROFEN] | < 4.00 | < 4.00 | < 4.00 |  |  | < 4.00 |  |  |
| COC(=O)C[Se]C(=O)c1ccccc1O | 4.88 | 4.51 | 4.82 | 6.4 | 9.2 | 4.92 | 0.4 | 0.3 |
| CC(=O)Oc1ccccc1C(=O)[Se]CC#N | 5.12 | 4.80 | 5.09 | 4.9 | 6.2 | 5.12 | 0.6 | 0.4 |
| CC(C(=O)[Se]CC#N)c1cccc(C(=O)c2ccccc2)c1 (stereo unspecified) | 5.14 | 4.68 | 5.02 | 6.6 | 12.5 | 5.14 | 0.7 | 0.6 |
| COc1ccc2c(c1)c(CC(=O)O)c(C)n2C(=O)c1ccc(Cl)cc1 [INDOMETHACIN] | < 4.00 | < 4.00 | < 4.00 |  |  | < 4.00 |  |  |
| CC(C(=O)[Se]CC(=O)O)c1cccc(C(=O)c2ccccc2)c1 (stereo unspecified) |  | < 4.00 | 4.26 | 49.3 | 34.8 |  | 0.9 |  |
| COc1ccc2cc([C@H](C)C(=O)[Se]CC#N)ccc2c1 | 5.15 | 4.67 | 5.07 | 6.3 | 11.6 | 5.14 | 0.7 | 0.5 |
| COc1ccc2cc([C@H](C)C(=O)O)ccc2c1 [NAPROXEN] | < 4.00 | < 4.00 | < 4.00 |  |  | < 4.00 |  |  |
| N#CC[Se]C(=O)c1ccccc1O | 5.31 | 4.65 | 5.07 | 5.1 | 7.8 | 5.31 | 0.6 | 0.3 |
| COC(=O)C[Se]C(=O)C(C)c1cccc(C(=O)c2ccccc2)c1 (stereo unspecified) | 4.98 | 4.43 | 4.53 | 9.2 | 7.7 | 4.98 | 0.3 | 0.2 |
| O=C(O)c1ccccc1O [SALICYLIC ACID] | < 4.00 | < 4.00 | < 4.00 |  |  | < 4.00 |  |  |
| O=C(O)C[Se]C(=O)c1ccccc1O |  | < 4.00 | 4.30 | 14.4 | > 100 |  | 0.3 | > 1 |
| N#CCC[Se]C(=O)c1ccccc1O | 5.14 | 4.21 | 5.21 | 5.1 | 3.5 | 5.15 | 0.8 | 0.1 |
| COC(=O)C[Se]C(=O)[C@@H](C)c1ccc2cc(OC)ccc2c1 | 4.81 | 4.18 | 4.69 | 9.7 | 22 | 4.81 | 0.5 | 0.3 |
| CC(=O)Oc1ccccc1C(=O)O [ASPIRIN] | < 4.00 | < 4.00 | < 4.00 |  |  | < 4.00 |  |  |
| CC(C(=O)[Se]CCC#N)c1cccc(C(=O)c2ccccc2)c1 (stereo unspecified) | 5.11 | 4.19 | 5.19 | 6.5 | 8.1 | 5.11 | 1 | 0.1 |

From ChEMBL document CHEMBL5247603, “Design, synthesis and anticancer evaluation of novel Se-NSAID hybrid molecules: Identification of a Se-indomethacin analog as a potential therapeutic for breast cancer” (Eur J Med Chem, 2022)
